Laboratory results as given in ChEMBL document CHEMBL4396947, “Synthesis and characterization of novel isoform-selective IP6K1 inhibitors” (Bioorg Med Chem Lett, 2019).

Assays:
[1] = molecular target: Inositol hexakisphosphate kinase 2 (Homo sapiens, UniProt Q9UHH9); assay: Inhibition of IP6K2 (unknown origin) in presence of ATP at Km concentration by Cheng-Prusoff equation analysis
In short: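 Purified IP6K isoforms run in the ADP-Glo Max kinase assay with 1 mM ATP. Measured IC50 values converted to Ki with the Cheng-Prusoff equation.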

[2] = molecular target: Inositol hexakisphosphate kinase 3 (Homo sapiens, UniProt Q96PC2); assay: Inhibition of IP6K3 (unknown origin) incubated for 120 mins using IP6 as substrate in presence of ATP by ADP-Glo reagent based luminescence assay
Sequence of Inositol hexakisphosphate kinase 3 (Q96PC2 whole entry): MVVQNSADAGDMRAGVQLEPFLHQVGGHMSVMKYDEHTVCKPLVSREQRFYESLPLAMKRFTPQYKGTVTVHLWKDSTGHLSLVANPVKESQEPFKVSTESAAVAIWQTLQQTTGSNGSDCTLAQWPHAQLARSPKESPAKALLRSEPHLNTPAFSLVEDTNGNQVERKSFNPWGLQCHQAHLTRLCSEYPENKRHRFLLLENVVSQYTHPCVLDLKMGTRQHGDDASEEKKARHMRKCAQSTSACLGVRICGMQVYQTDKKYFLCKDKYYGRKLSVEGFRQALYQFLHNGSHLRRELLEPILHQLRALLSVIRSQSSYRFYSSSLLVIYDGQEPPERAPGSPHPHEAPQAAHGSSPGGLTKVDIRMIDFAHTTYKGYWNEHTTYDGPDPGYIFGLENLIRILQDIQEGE
In short: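 Luminescent ADP-Glo Max format adapted for IP6K, with purified enzyme and ATP at 1 mM, which is consumed as the kinase reaction proceeds. IC50 taken from the resulting inhibition data.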

[3] = molecular target: Inositol hexakisphosphate kinase 1 (Homo sapiens, UniProt Q92551); assay: Binding affinity to IP6K1 (unknown origin) assessed as change in melting temperature by SYPRO orange dye-based assay
Sequence of Inositol hexakisphosphate kinase 1 (Q92551 whole entry, looked up): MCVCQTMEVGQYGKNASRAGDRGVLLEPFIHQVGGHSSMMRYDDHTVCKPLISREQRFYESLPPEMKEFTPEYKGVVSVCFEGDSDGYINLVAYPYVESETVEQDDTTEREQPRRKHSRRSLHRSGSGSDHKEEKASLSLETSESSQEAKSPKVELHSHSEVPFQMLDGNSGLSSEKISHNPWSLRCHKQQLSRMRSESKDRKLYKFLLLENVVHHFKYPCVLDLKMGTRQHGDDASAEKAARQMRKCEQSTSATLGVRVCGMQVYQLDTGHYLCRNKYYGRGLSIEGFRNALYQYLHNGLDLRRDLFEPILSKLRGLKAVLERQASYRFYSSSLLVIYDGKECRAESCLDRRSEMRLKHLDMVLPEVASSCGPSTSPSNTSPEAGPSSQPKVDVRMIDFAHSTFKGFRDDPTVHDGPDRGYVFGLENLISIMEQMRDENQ
In short: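 Thermal shift format. Purified IP6K1 heated across a temperature gradient with the ligand at several concentrations. Binding read as the rise in protein melting temperature, including the maximal Tm shift (TmMax).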

[4] = molecular target: Tyrosine-protein kinase ABL1 (Homo sapiens) (UniProt P00519); assay: Inhibition of human recombinant ABL (27 to end residues) assessed as residual activity at 10 uM using EAIYAAPFAKKK as substrate incubated for 40 mins in presence of [gamma-33P]ATP at Km concentration by radiometric assay relative to control
[5] = molecular target: Mitogen-activated protein kinase kinase kinase 5 (Homo sapiens) (UniProt Q99683); assay: Inhibition of recombinant human ASK1 (649 to 946 residues) assessed as residual activity at 10 uM using myelin basic protein as substrate incubated for 40 mins in presence of [gamma-33P]ATP at Km concentration by radiometric assay relative to control
Sequence of Mitogen-activated protein kinase kinase kinase 5 (Homo sapiens) (Q99683 whole entry, the tested form may be a part): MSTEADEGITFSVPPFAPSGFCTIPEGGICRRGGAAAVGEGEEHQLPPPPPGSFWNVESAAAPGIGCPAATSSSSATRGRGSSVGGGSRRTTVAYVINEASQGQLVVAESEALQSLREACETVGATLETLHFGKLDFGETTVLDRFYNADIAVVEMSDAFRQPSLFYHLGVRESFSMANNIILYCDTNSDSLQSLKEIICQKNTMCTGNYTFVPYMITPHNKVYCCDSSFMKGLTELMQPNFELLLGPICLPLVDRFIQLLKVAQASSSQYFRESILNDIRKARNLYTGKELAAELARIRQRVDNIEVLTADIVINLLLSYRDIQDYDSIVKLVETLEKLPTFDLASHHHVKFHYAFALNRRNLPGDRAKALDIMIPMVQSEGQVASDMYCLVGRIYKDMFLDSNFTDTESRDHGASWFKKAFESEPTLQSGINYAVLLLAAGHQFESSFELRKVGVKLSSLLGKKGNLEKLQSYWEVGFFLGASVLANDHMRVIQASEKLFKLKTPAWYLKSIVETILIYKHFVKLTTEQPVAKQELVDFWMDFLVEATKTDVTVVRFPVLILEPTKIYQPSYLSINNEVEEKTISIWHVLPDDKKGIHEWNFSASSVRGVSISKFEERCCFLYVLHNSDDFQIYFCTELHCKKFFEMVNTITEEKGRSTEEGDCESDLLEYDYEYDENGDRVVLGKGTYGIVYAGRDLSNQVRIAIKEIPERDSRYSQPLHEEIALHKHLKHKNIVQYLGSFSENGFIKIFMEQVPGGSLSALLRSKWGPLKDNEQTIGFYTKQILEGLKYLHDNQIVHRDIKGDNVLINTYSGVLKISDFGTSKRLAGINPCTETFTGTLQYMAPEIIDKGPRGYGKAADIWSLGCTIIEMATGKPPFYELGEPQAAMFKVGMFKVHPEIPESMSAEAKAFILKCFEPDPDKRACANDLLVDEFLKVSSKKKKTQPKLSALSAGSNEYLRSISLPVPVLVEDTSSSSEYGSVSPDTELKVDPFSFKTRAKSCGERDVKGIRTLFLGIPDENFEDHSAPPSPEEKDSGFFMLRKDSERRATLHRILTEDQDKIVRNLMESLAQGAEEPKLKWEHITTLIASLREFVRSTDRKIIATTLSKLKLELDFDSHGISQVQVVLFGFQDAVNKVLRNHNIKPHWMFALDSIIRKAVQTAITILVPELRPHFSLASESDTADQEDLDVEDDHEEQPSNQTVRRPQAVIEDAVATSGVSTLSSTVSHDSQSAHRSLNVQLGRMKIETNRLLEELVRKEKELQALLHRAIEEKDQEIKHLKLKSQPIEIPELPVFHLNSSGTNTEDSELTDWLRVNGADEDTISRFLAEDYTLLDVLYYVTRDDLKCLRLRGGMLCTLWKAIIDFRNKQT

Homo sapiens [6] = species on record: Homo sapiens; assay: Inhibition of recombinant full-length human AURKA I31F mutant assessed as residual activity at 10 uM using LRRASLG as substrate incubated for 40 mins in presence of [gamma-33P]ATP at Km concentration by radiometric assay relative to control
[7] = molecular target: CDK2/Cyclin A2 (Homo sapiens) (UniProt P24941+P20248); assay: Inhibition of human full length recombinant CDK2/cyclinA assessed as residual activity at 10 uM using Histone H1 as substrate incubated for 40 mins in presence of [gamma-33P]ATP at Km concentration by radiometric assay relative to control; format: protein-complex assay
[8] = molecular target: Ephrin type-B receptor 4 (Homo sapiens) (UniProt P54760); assay: Inhibition of recombinant human EPHB4 (561 to end residues) assessed as residual activity at 10 uM using poly (Glu,Tyr) 4:1 as substrate incubated for 40 mins in presence of [gamma-33P]ATP at Km concentration by radiometric assay relative to control
[9] = molecular target: Insulin-like growth factor 1 receptor (Homo sapiens) (UniProt P08069); assay: Inhibition of human recombinant IGF1R (959 to end residues) assessed as residual activity at 10 uM using KKKSPGEYVNIEF as substrate incubated for 40 mins in presence of [gamma-33P]ATP at Km concentration by radiometric assay relative to control
[10] = molecular target: Tyrosine-protein kinase JAK2 (Homo sapiens) (UniProt O60674); assay: Inhibition of human recombinant JAK2 (808 to end residues) assessed as residual activity at 10 uM using KTFCGTPEYLAPE as substrate incubated for 40 mins in presence of [gamma-33P]ATP at Km concentration by radiometric assay relative to control
[11] = molecular target: Tyrosine-protein kinase Lyn (Homo sapiens) (UniProt P07948); assay: Inhibition of full length recombinant human LYN assessed as residual activity at 10 uM using poly (Glu,Tyr) 4:1 as substrate incubated for 40 mins in presence of [gamma-33P]ATP at Km concentration by radiometric assay relative to control
Homo sapiens [12] = species on record: Homo sapiens; assay: Inhibition of recombinant human MAPKAPK2 A399G mutant (46 to end residues) assessed as residual activity at 10 uM using KKLNRTLSVA as substrate incubated for 40 mins in presence of [gamma-33P]ATP at Km concentration by radiometric assay relative to control
[13] = molecular target: Dual specificity mitogen-activated protein kinase kinase 1 (Homo sapiens) (UniProt Q02750); assay: Inhibition of full length recombinant human MEK1 assessed as residual activity at 10 uM using inactive MAPK2 as substrate incubated for 40 mins in presence of [gamma-33P]ATP at Km concentration by radiometric assay relative to control
Sequence of Dual specificity mitogen-activated protein kinase kinase 1 (Homo sapiens) (Q02750 whole entry, the tested form may be a part): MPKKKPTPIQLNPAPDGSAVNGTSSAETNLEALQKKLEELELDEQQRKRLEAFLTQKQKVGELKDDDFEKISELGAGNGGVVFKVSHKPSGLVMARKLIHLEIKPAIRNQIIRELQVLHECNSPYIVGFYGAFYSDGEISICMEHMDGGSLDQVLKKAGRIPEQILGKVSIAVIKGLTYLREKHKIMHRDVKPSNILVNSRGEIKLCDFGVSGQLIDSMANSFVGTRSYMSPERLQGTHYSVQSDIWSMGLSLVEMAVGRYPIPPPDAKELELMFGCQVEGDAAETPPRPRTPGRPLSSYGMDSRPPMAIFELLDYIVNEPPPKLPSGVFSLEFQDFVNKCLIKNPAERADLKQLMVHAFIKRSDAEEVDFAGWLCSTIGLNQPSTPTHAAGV

[14] = molecular target: Mitogen-activated protein kinase kinase kinase 9 (Homo sapiens) (UniProt P80192); assay: Inhibition of recombinant human MLK1 (134 to 414 residues) assessed as residual activity at 10 uM using casein as substrate incubated for 40 mins in presence of [gamma-33P]ATP at Km concentration by radiometric assay relative to control
Sequence of Mitogen-activated protein kinase kinase kinase 9 (Homo sapiens) (P80192 whole entry, looked up, the tested form may be a part): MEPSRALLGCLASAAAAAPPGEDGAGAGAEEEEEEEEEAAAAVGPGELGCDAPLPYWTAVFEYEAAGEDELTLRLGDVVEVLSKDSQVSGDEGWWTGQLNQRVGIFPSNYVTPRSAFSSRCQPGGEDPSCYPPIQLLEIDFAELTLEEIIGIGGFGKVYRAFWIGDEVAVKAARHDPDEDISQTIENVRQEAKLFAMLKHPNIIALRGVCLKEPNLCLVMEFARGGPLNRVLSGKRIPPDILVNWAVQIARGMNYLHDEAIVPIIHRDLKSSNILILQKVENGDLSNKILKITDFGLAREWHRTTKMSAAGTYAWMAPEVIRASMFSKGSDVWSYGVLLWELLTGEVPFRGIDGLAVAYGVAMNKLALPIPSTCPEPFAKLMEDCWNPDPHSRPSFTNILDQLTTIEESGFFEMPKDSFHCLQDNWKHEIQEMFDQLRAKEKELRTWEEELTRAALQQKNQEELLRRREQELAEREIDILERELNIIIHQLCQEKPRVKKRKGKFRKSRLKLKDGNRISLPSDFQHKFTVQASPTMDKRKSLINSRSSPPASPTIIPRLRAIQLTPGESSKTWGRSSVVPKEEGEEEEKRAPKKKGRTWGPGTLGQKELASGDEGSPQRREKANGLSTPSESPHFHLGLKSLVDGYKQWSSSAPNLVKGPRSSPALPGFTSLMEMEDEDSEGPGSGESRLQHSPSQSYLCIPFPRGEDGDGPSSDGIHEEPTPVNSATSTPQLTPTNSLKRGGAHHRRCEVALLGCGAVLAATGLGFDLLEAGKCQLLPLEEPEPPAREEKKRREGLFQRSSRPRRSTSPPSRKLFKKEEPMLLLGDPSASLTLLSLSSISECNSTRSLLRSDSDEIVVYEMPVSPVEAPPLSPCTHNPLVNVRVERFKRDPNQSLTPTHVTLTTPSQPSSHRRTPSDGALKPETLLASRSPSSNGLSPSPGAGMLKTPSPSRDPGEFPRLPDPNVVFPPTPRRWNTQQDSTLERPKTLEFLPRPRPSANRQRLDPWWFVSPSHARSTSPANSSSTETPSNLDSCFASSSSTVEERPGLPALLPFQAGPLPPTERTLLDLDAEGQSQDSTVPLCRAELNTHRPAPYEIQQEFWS

[15] = molecular target: Ribosomal protein S6 kinase alpha-4 (Homo sapiens) (UniProt O75676); assay: Inhibition of full length recombinant human MSK2 assessed as residual activity at 10 uM using GRPRTSSFAEGKK as substrate incubated for 40 mins in presence of [gamma-33P]ATP at Km concentration by radiometric assay relative to control
Sequence of Ribosomal protein S6 kinase alpha-4 (Homo sapiens) (O75676 whole entry, looked up): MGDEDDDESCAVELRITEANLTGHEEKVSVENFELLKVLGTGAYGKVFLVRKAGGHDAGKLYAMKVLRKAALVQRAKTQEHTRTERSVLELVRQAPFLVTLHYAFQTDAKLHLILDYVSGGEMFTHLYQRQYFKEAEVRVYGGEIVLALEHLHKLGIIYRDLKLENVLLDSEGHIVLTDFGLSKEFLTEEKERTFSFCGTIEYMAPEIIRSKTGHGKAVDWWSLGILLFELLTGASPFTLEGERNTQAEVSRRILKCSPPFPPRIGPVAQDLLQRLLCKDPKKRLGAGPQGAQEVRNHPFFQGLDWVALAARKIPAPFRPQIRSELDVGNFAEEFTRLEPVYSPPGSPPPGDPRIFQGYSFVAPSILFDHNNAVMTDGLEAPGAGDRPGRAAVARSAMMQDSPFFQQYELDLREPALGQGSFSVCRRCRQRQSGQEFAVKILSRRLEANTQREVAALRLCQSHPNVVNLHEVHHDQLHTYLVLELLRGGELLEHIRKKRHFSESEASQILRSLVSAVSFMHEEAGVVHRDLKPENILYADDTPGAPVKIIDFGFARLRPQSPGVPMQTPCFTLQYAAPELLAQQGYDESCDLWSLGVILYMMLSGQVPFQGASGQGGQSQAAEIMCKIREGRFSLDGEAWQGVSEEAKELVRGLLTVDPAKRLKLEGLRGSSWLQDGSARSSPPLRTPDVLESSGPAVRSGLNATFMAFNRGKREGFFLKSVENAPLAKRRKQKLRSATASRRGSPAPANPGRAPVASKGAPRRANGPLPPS

[16] = molecular target: Platelet-derived growth factor receptor beta (Homo sapiens) (UniProt P09619); assay: Inhibition of recombinant human PDGFRbeta (557 to end residues) assessed as residual activity at 10 uM using poly (Glu,Tyr) 4:1 as substrate incubated for 40 mins in presence of [gamma-33P]ATP at Km concentration by radiometric assay relative to control
[17] = molecular target: Serine/threonine-protein kinase pim-1 (Homo sapiens) (UniProt P11309); assay: Inhibition of recombinant full length human PIM1 assessed as residual activity at 10 uM using KKRNRTLTV as substrate incubated for 40 mins in presence of [gamma-33P]ATP at Km concentration by radiometric assay relative to control
Sequence of Serine/threonine-protein kinase pim-1 (Homo sapiens) (P11309 whole entry, looked up): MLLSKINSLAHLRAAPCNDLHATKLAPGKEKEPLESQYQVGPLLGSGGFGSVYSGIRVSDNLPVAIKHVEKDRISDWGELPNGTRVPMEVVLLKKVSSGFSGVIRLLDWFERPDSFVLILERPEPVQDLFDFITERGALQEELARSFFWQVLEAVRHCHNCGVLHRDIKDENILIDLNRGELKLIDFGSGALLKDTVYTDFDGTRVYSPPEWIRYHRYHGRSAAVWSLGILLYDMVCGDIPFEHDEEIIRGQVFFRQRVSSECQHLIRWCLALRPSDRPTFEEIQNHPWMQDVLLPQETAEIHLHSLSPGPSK

[18] = molecular target: cAMP-dependent protein kinase catalytic subunit alpha (Homo sapiens) (UniProt P17612); assay: Inhibition of recombinant full length human PRKACA assessed as residual activity at 10 uM using LRRASLG as substrate incubated for 40 mins in presence of [gamma-33P]ATP at Km concentration by radiometric assay relative to control
Homo sapiens [19] = species on record: Homo sapiens; assay: Inhibition of recombinant human PKBalpha S478G mutant assessed as residual activity at 10 uM using GRPRTSSFAEGKK as substrate incubated for 40 mins in presence of [gamma-33P]ATP at Km concentration by radiometric assay relative to control
[20] = molecular target: Protein kinase C alpha type (Homo sapiens) (UniProt P17252); assay: Inhibition of recombinant full length human PKCalpha assessed as residual activity at 10 uM using histone H1 as substrate incubated for 40 mins in presence of [gamma-33P]ATP at Km concentration by radiometric assay relative to control
[21] = molecular target: CDK9/cyclin T1 (Homo sapiens) (UniProt O60563+P50750); assay: Inhibition of recombinant full length human CDK9/CyclinT1 assessed as residual activity at 10 uM using KTFCGTPEYLAPE as substrate incubated for 40 mins in presence of [gamma-33P]ATP at Km concentration by radiometric assay relative to control; format: protein-complex assay

**Q.** Which Ki [1] does the source give for COc1ccc2c(CCNc3nc(NCc4ccc(=O)[nH]c4)c4nc[nH]c4n3)c[nH]c2c1 here?
**A.** The Ki was 4.88 µM.

**Q.** And the IC50 [2]?
**A.** Its IC50 is 15 µM.

**Q.** And the ΔTm [3]?
**A.** Its ΔTm is 6.6 °C.

**Q.** What about the Activity [4] of the same compound?
**A.** Its Activity is 90%.

**Q.** What about the Activity [5] of the same compound?
**A.** Its Activity is 72%.

**Q.** What about the Activity (Homo sapiens [6]) of the same compound?
**A.** Its Activity is 46%.

**Q.** What about the Activity [7] of the same compound?
**A.** Its Activity is 90%.

**Q.** And the Activity [8]?
**A.** Its Activity is 69%.

**Q.** And the Activity [9]?
**A.** Its Activity is 86%.

**Q.** What about the Activity [10] of the same compound?
**A.** The Activity was 96%.

**Q.** What about the Activity [11] of the same compound?
**A.** The Activity was 86%.

**Q.** And the Activity (Homo sapiens [12])?
**A.** The Activity was 102%.

**Q.** What about the Activity [13] of the same compound?
**A.** Its Activity is 11%.

**Q.** What about the Activity [14] of the same compound?
**A.** Its Activity is 24%.

**Q.** What about the Activity [15] of the same compound?
**A.** Its Activity is 96%.

**Q.** What about the Activity [16] of the same compound?
**A.** The Activity was 101%.

**Q.** And the Activity [17]?
**A.** The Activity was 82%.

**Q.** What about the Activity [18] of the same compound?
**A.** Its Activity is 77%.

**Q.** What about the Activity (Homo sapiens [19]) of the same compound?
**A.** Its Activity is 84%.

**Q.** And the Activity [20]?
**A.** Its Activity is 86%.

**Q.** What about the Activity [21] of the same compound?
**A.** Its Activity is 79%.
